In BindingDB's records for doi:10.1016/j.ejmech.2021.113996 (The University of Michigan Medical School, 2022) one finds IC50 data, which are given here for three compounds.

The target in experiment [1] is Phosphatidylinositol 4,5-bisphosphate 3-kinase catalytic subunit alpha isoform (Homo sapiens, UniProt P42336). The experiment in a line: Inhibition of human PI3Kalpha by TR-FRET based Adapta assay.
Experiment [2] deals with Phosphatidylinositol 4,5-bisphosphate 3-kinase catalytic subunit beta isoform (Homo sapiens, UniProt P42338). The experiment in a line: Inhibition of human PI3Kbeta by TR-FRET based Adapta assay. The procedure, abridged: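 Purified human PI3K isoforms α, β, γ and δ assayed by fluorescence-based Adapta TR-FRET lipid kinase assay (outsourced). Inhibitor range 0.1 nM–10 μM. IC₅₀ is the mean ± SEM of three experiments, each run in duplicate.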

Experiment [3] concerns the target Phosphatidylinositol 4,5-bisphosphate 3-kinase catalytic subunit gamma isoform (Homo sapiens, UniProt P48736). The experiment in a line: Inhibition of human PI3Kgamma by TR-FRET based Adapta assay.
The target in experiment [4] is T1, Phosphatidylinositol 4,5-bisphosphate 3-kinase catalytic subunit delta isoform (Homo sapiens, UniProt O00329).
T1 sequence (O00329 whole entry): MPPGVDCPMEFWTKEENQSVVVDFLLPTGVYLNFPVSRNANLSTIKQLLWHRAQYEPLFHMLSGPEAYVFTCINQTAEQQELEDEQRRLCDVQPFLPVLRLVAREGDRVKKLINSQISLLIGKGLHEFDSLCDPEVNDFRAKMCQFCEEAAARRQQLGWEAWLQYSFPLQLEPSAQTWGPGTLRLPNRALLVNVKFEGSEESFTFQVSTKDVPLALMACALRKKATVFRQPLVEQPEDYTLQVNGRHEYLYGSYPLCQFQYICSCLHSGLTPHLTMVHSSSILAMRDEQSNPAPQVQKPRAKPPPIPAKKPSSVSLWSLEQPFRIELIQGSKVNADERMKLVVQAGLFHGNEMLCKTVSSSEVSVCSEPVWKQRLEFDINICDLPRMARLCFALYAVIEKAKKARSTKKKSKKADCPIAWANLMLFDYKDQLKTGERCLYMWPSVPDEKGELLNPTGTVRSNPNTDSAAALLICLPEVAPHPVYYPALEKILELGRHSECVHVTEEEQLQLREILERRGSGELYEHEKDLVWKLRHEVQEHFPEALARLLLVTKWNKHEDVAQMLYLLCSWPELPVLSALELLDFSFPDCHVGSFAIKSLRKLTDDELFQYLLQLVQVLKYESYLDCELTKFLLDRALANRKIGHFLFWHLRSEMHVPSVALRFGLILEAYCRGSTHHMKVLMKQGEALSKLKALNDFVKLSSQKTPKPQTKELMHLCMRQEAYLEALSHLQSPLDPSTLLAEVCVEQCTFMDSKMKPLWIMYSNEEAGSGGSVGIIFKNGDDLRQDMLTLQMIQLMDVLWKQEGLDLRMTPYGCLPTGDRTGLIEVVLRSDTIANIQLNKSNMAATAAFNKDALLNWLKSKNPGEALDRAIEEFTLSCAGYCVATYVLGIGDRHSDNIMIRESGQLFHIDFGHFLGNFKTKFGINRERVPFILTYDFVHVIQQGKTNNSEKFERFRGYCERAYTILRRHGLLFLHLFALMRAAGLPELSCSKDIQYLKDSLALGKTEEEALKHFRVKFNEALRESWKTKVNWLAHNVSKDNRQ
The experiment in a line: Inhibition of human PI3Kdelta by TR-FRET based Adapta assay.

Phosphatidylinositol 4,5-bisphosphate 3-kinase catalytic subunit alpha isoform, sequence (P42336 whole entry, canonical isoform): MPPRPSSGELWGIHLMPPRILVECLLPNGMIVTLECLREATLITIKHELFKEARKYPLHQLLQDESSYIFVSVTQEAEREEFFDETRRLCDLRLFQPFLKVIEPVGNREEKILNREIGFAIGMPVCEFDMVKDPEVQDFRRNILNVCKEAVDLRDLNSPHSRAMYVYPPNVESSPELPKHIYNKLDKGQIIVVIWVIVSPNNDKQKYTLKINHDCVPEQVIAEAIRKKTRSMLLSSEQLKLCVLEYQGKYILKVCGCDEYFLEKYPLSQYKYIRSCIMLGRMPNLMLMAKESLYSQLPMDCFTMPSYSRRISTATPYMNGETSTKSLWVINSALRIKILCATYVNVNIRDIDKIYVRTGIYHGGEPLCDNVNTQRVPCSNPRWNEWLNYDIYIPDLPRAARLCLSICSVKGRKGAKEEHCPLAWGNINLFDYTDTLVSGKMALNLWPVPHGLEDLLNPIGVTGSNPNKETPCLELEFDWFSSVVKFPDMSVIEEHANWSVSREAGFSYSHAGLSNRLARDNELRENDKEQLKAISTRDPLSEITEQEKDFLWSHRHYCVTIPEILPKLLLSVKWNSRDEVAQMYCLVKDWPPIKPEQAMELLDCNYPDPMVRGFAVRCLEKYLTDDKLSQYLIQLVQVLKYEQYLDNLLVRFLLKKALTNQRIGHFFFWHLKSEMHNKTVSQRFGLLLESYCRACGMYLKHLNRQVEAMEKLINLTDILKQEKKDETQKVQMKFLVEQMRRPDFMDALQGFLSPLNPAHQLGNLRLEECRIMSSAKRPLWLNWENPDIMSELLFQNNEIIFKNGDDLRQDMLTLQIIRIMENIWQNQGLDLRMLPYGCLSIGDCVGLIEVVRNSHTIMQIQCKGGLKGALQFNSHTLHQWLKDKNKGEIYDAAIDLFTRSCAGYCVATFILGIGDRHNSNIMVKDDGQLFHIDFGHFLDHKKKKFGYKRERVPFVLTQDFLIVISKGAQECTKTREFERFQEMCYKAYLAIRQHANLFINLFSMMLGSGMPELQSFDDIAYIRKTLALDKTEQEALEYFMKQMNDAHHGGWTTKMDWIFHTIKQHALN
Phosphatidylinositol 4,5-bisphosphate 3-kinase catalytic subunit beta isoform, sequence (P42338 whole entry, canonical isoform): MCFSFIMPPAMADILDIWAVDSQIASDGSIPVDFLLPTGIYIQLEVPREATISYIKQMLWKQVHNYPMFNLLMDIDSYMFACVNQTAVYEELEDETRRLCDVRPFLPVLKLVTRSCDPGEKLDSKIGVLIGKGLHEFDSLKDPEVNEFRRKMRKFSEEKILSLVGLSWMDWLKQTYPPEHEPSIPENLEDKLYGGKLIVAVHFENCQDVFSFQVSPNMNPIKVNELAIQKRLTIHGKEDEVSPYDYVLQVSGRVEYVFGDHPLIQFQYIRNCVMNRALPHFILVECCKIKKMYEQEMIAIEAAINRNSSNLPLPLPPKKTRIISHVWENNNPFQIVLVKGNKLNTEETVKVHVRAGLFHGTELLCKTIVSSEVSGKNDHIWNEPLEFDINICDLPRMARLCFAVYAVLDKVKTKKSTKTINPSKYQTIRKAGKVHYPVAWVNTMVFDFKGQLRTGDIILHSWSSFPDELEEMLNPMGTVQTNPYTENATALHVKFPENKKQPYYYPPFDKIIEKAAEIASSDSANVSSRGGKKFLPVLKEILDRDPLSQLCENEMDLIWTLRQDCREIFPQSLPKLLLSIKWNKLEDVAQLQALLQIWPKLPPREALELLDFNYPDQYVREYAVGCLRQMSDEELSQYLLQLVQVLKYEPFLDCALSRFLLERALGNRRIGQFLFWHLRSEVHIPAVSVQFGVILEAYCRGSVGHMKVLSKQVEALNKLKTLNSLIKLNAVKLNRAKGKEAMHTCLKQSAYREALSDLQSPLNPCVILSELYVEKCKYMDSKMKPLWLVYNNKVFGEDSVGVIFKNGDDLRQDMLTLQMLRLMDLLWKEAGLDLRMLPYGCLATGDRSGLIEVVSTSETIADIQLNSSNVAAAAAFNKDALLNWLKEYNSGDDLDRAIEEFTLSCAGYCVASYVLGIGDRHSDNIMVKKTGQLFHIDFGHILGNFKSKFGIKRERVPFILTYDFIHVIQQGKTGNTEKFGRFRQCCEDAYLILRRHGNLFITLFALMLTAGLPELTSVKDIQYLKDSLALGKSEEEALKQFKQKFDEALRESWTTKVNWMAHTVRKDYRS
Phosphatidylinositol 4,5-bisphosphate 3-kinase catalytic subunit gamma isoform, sequence (P48736 whole entry, canonical isoform): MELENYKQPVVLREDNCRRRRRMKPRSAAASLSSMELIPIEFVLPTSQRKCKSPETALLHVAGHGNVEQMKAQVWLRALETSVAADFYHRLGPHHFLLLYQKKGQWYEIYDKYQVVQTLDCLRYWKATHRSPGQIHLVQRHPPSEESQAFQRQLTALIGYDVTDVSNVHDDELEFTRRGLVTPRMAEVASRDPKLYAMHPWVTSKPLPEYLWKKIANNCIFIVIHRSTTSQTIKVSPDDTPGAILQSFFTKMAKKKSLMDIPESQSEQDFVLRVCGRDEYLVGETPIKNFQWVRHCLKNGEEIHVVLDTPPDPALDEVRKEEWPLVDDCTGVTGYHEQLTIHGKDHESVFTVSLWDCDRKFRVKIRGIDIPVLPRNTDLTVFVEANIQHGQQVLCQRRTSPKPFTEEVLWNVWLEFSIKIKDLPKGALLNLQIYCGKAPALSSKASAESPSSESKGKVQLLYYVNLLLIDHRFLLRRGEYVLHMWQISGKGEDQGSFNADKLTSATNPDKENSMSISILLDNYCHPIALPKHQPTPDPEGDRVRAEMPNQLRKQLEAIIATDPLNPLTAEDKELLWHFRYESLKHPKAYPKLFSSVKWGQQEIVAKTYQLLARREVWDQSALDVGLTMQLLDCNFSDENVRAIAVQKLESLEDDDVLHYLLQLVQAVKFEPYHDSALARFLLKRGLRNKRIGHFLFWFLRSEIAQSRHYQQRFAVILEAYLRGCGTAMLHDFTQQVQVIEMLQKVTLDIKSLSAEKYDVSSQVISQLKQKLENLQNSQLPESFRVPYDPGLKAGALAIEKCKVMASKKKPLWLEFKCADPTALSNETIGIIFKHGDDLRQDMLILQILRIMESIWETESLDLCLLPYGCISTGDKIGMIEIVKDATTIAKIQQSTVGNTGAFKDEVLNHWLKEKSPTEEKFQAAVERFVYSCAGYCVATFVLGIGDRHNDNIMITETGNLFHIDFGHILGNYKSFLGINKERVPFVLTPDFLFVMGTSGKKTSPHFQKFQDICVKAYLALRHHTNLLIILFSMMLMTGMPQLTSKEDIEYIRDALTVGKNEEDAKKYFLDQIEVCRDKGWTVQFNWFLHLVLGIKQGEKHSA

Turning to `CNCCN(CCO)c1nc(N2CCOCC2)nc(-n2c(C(F)F)nc3ccccc32)n1`, the IC50 in experiment [1] turned out to be 148 nM; in experiment [2], 627 nM; in experiment [3], 869 nM; in experiment [4] it was 47 nM.
Turning to `CC(=O)N1CCN(c2nc(N3CCOCC3)nc(-n3c(C(F)F)nc4ccccc43)n2)CC1`, the half-maximal inhibitory concentration (IC50) came out at 8.2 nM in experiment [1] and 2.9 nM in experiment [4].
Take `FC(F)c1nc2ccccc2n1-c1nc(N2CCNCC2)nc(N2CCOCC2)n1`: the results for the IC50 in experiment [1] and in experiment [4] were 180 nM and 142 nM, respectively.
